Screening results from PubChem.
HCV core dimer = blocks dimerization of HCV core protein; hit rate 0.33% among 300,000; TR-FRET GST/Flag-core106 dimerization, 1536-well; AID 1899; inhibition, % at 5 µM;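 active = inhibition above the mean of all tested compounds plus 3 SD, set per screening campaign, cut at about 45% in these data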
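assay system = GST-tagged and Flag-tagged HCV core protein residues 1-106 | controls = unlabelled core106 and no-GST-core106 wells | incubation = compound-protein-antibody incubation 4 h at 22.5 °C | probe or stimulus = Eu donor and XL665 acceptor anti-tag antibodies | read-out = % inhibition based on acceptor/donor emission ratio | signal = TR-FRET 671 and 617 nm emission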
GPR7 antagonist = human neuropeptides B/W receptor 1 antagonism. P48145. GPR7-expressing cells, fluorescence antagonist assay. inhibition, % at 4.4 µM. hit rate 1.1% among 290,000; in the data active = inhibition above about 16%, passing the limit was not always enough;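 also: cells stimulated with the agonist NPW; 0% = agonist with vehicle and 100% = vehicle without agonist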
Target sequence (P48145 whole entry, looked up): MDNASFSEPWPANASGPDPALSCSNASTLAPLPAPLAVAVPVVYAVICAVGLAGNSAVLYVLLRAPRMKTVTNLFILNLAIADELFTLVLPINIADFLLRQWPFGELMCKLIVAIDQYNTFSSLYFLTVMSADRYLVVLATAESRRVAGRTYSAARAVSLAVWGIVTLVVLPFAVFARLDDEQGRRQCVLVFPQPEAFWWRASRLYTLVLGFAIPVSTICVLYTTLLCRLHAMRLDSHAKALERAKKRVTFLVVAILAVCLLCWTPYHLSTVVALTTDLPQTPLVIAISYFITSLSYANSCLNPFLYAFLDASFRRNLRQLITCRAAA
NS3 helicase inh = blocks Hepatitis C virus NS3 helicase unwinding. NS3 helicase DNA unwinding, Cy5 molecular beacon fluorescence. inhibition, % at 10.9 µM. hit rate 0.56% among 290,000. AID 1800;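 active = inhibition above the mean of all tested compounds plus 3 SD, set per campaign, cut at about 35% in these data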;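 also: 0% = DMSO wells and 100% = thioflavine S control wells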
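Assay system – hepatitis C virus NS3 helicase domain fragment enzyme · Buffer or medium – MOPS pH 6.5, MgCl2, DTT, Tween20, BSA · Reagent – Cy5/quencher beacon DNA duplex and ATP to start · Compound – single 10.9 µM dose · Timing – 1 h at 25 °C · Technique – Cy5 beacon fluorescence read at start and 1 h · Measure – % inhibition of unwinding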
ZTA counter = blocks Epstein-Barr virus ZTA, an EBNA-1 counter-screen; ZTA-DNA binding, fluorescence polarization; inhibition, % at 11 µM; hit rate 0.15% among 320,000; in the data active = inhibition above about 33%
EBNA-1 inh = blocks EBNA-1 binding to DNA; EBNA-1 DNA binding, fluorescence polarization; inhibition, % at 14.8 µM; hit rate 0.34% among 300,000; in the data active = inhibition above about 28%
EBV gp42 inh = EBV gp42 inhibition. Q1HVG2. Fluorescence polarization binding assay, mP read-out. inhibition, % (tested at 21.74 µM). hit rate 0.42% among 220,000. AID 1085; in the data active = inhibition above about 50%
Target sequence (Q1HVG2 whole entry, looked up): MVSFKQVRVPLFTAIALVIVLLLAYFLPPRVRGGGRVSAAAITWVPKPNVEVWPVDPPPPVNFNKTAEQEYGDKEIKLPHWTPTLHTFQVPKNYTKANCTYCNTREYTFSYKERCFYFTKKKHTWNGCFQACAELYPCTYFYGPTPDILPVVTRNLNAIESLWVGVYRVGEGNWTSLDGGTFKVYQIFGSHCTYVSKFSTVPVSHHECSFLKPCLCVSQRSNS
Zta DNA confirm = EBV ZTA DNA binding inhibition, confirmation; shares compounds with ZTA counter; Zta-ZRE DNA binding, fluorescence polarization; inhibition, % at 11.1 µM; hit rate 30% among 320; AID 2361;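 active = mean inhibition across triplicate runs above the hit threshold derived for the original primary screen, cut at about 33% in these data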;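 also: 0% = Zta with DMSO and 100% = wells lacking Zta protein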
EBNA-1 counter = counter-screen for ZTA inhibitors: EBNA-1 DNA binding inhibition. shares compounds with ZTA counter. fluorescence polarization. inhibition, % at 14.8 µM. 320 tested, under 10 active. AID 2362; call rule not given here
The depositor's hits bear a star; x = not tested or not shown; + = active, no number. Only some compounds are listed: those with a hit (about 2.3% of all), similar ones and a draw of the others.

SMILES | HCV core dimer | GPR7 antagonist | NS3 helicase inh | ZTA counter | EBNA-1 inh | EBV gp42 inh | Zta DNA confirm | EBNA-1 counter
Cn1nnnc1Sc1ncnc2scc(-c3cc4ccccc4o3)c12 | x | x | x | 38* | x | x | 30 | -9
COc1ccc(NS(=O)(=O)c2ccc3c(c2)[C@H]2C=CC[C@H]2[C@@H](c2ccc(C(=O)O)cc2)N3)cc1 | 23 | -5 | -4 | 35* | 9 | x | 48* | 7
C/C(N)=C(/C#N)C(=O)COC(=O)c1ccccc1Oc1ccccc1 | 1 | -18 | -3 | -6 | -8 | -1 | x | x
N#Cc1nc(/C=C/c2ccccc2)oc1NCCCN1CCOCC1 | 5 | -8 | -31 | 33* | 4 | -6 | 3 | 0
COc1ccc(CN2CCC(CO)(Cc3ccccc3)CC2)cc1Cn1cccn1 | 0 | -6 | -8 | -5 | -5 | -4 | x | x
N#C/C(=C\c1ccc(Cl)cc1)c1n[nH]c(Cn2cncn2)n1 | -2 | -3 | -3 | -4 | 1 | 9 | x | x
COC(=O)/C=C/c1c(C)nc(NCc2ccccc2)nc1Cl | -6 | 4 | -5 | 2 | 6 | x | x | x
CN1CCc2c(sc3c2C(=O)NC(c2ccccn2)N3)C1 (centres undefined) | 0 | -8 | 8 | 40* | 17 | 11 | 9 | 3
Cc1ccc2nc(-c3ccc(SCC(=O)Nc4nc(C)cs4)nc3)[nH]c2c1 | -4 | -3 | 2 | 48* | 10 | -4 | -1 | 23
COc1cc2nc(N(CCCN(C)C)C(=O)c3ccc(S(=O)(=O)N4CCc5ccccc54)cc3)sc2cc1OC | 4 | x | x | 50* | 2 | x | 56* | 8
CC(C)C(=O)NCc1cc(-c2ccccc2)no1 | -3 | -21 | -5 | -20 | -13 | -10 | x | x
O=C(Nc1cccc2ccccc12)NC1CCCCC1O (centres undefined) | -17 | x | x | 58* | -2 | x | -5 | -6
O=C(Nc1cccc(S(=O)(=O)NC2=NCCCCC2)c1)c1cc(-c2ccncc2)nc2ccccc12 | 15 | -6 | 4 | -3 | -1 | 10 | x | x
CCCOc1ccc(-c2csc3ncn(Cc4ccc(C(=O)O)cc4)c(=O)c23)cc1 | 15 | 2 | 18 | 43* | 12 | -8 | 5 | 4
N#C/C(=C(/O)CN1CCOCC1)c1nc(-c2ccccc2)cs1 | -1 | 0 | 6 | -4 | 12 | -12 | x | x
Cc1ccc(CNS(=O)(=O)c2cc3c4c(c2)C(C)C(=O)N4CCC3)cc1 (centres undefined) | 1 | 5 | -4 | 1 | 0 | x | x | x
COc1cc(C#Cc2c(-c3cncn3C)n(C)c3ccc(-c4ccc(OC)c(OC)c4)cc23)cc(OC)c1 | x | x | x | 38* | x | x | 36* | 7
Cc1ccc(SCc2cc(=O)[nH]c(/N=C(\N)Nc3ccc(C)c(C)c3)n2)cc1 | 0 | 10 | 9 | -3 | -12 | 1 | x | x
OC(CNCCC1C=Nc2ccccc21)Cn1c2ccc(Cl)cc2c2cc(Cl)ccc21 (centres undefined) | 1 | 6 | -64 | 52* | 6 | -25 | 51* | 3
CCN(CCO)c1ccc(NC(=S)Nc2cccc(S(=O)(=O)N(C)C)c2)cc1 | -10 | 5 | 22 | 41* | 23 | 0 | 9 | 3
CCCCCCCCCCCCS(=O)(=O)CCC(=O)O | 3 | -15 | 5 | 7 | -8 | -12 | x | x
Cc1cccc2c1NC(C)CC2C (centres undefined) | 0 | -9 | -4 | 97* | 21 | -4 | 12 | -7
FC(F)(F)c1ccccc1CN1CCCC(N2CCN(c3ccccc3)CC2)C1 (centres undefined) | 0 | -16 | 2 | -7 | -4 | x | x | x
CC1CCN(C(=O)COC(=O)c2n[nH]c(=O)c3ccccc23)CC1 | x | x | x | 36* | x | x | -1 | -7
Cc1ccc(S(=O)(=O)/N=C2/NC(=O)/C(=C/c3cc([N+](=O)[O-])ccc3O)S2)cc1 | 2 | 17 | 13 | 34* | -7 | x | 41* | -1
SMILES | HCV core dimer | GPR7 antagonist | NS3 helicase inh | ZTA counter | EBNA-1 inh | EBV gp42 inh | Zta DNA confirm | EBNA-1 counter
Cc1ccc(C(=O)N[C@H](C(=O)OCc2cc(=O)n3c(n2)sc2ccccc23)C(C)C)cc1 | 39 | -13 | 5 | 17 | 19 | -15 | x | x
O=C(O)CC1S/C(=N\N=C2\C(=O)Nc3ccccc32)N(c2ccc(O)cc2)C1=O (centres undefined) | -3 | -4 | 7 | -5 | -8 | x | x | x
Cc1cccc2c1cnn2C(=O)CCC(=O)NCc1ccc(F)cc1 | -4 | -3 | -4 | -10 | -13 | x | x | x
Cn1nc(-c2ccccn2)nc2c(=O)n(C)c(=O)nc1-2 | 31 | -29 | 1 | 73* | 7 | 1 | 69* | -4
CN(C)c1ccc(C(=S)N2CCN(c3ccc([N+](=O)[O-])cc3)CC2)cc1 | 11 | -11 | 5 | 6 | -14 | -20 | x | x
Clc1ccc(OCCSc2ncccn2)c(Br)c1 | 0 | 15 | 0 | 106* | 9 | 4 | 8 | 4
O=C(COC(=O)/C=C/c1ccc(F)cc1)Nc1cc(C(F)(F)F)ccc1N1CCOCC1 | 4 | -3 | 7 | 4 | 8 | -7 | x | x
CS(=O)(=O)c1ccc2nc(NC(=O)c3ccc(NS(=O)(=O)c4ccc(F)c(F)c4)cc3)sc2c1 | 15 | 5 | -24 | 87* | 19 | -69 | 39* | 17
C#CCOCCOCCOCCNc1nc(N2CCN(C(=O)[C@H](Cc3cc4ccccc4[nH]3)n3cc([C@@H](N)C(C)CC)nn3)CC2)nc(N2CCN(C(=O)[C@H](Cc3cc4ccccc4[nH]3)n3cc([C@@H](N)CC(C)C)nn3)CC2)n1 (some centres undefined) | -30 | 26 | -74 | 15 | 4 | -10 | x | x
CCOC(=O)c1c(CSc2ccc(CC)cc2)oc2ccc(O)c(CN(C)C)c12 | 0 | 28 | -108 | 34* | 12 | x | 4 | 1
CCC(Oc1ccccc1)C(=O)Nc1nc2ccccc2[nH]1 (centres undefined) | -5 | -10 | -1 | 37* | -7 | -11 | 3 | -1
CCc1nc(SCC(=O)Nc2nccs2)c2oc3ccccc3c2n1 | 24 | 2 | -3 | 42* | 4 | -8 | 38* | 16
CSc1cccc(NS(=O)(=O)c2cc(Br)cnc2N)c1 | 2 | 2 | -10 | 13 | -5 | x | x | x
Nc1cc2nsnc2cc1Br | -73 | 6 | 9 | 68* | 0 | 50 | 28 | -3
CC1=NN(c2ccc(C(=O)OC(C)C)cc2)C(=O)/C1=C\C=C\c1ccco1 | 17 | -9 | 23 | 18 | 10 | -12 | x | x
CN(C)S(=O)(=O)c1cc(NC(=O)CN2CCN(c3ccccc3F)CC2)ccc1Cl | 2 | -4 | -10 | 19 | 10 | 9 | x | x
O=c1c(Cl)c(Cl)cnn1Cc1ccccc1Cl | 27 | 3 | 8 | 34* | 4 | 1 | 4 | -1
CCOC(=O)c1c(NC(=O)Cn2nc(C(=O)O)c3ccccc3c2=O)sc(CC)c1C | 11 | -7 | 4 | 36* | -1 | -4 | -16 | -12
CCCn1c(C2CC(=O)N(c3ccc(C)cc3)C2)nc2ccccc21 (centres undefined) | -2 | 2 | 5 | -3 | -4 | -6 | x | x
